PubChem BioAssay AID1381 (University of Pittsburgh Molecular Library Screening Center, 2008)
Among all 220,000 compounds or so, about 1,000 (0.45%) were called active. This is one part of a sample in which actives are shown more often than they occur.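 Rule for the calls: active = plate z-score of nuclear minus cytoplasmic receptor signal below a set negative limit, without overly bright fluorescence or cell loss (cut at about -3.5 in these data, passing the limit was not always enough); inactive = the rest, inconclusive results apart.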

Experiment: inhibitors of GR-EGFP nuclear translocation, primary screen, dynein cargo transport inhibitor project, imaging, high-content, 3617.4 mouse cells (AID 1381)
Conditions: stimulated with dexamethasone, 1 µM
Method in brief: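 medium = tetracycline-free induction medium containing charcoal-stripped FBS | also added = 1.0 µM final dexamethasone stimulus | schedule = 48 h induction, 1 h compound, 30 min dex at 37 °C | technique = fixed, Hoechst-stained cells imaged at 10x for EGFP | measure = GR-EGFP nuclear translocation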

[1] = measured here: cell count per field, at 20 µM
[2] = measured here: cytoplasmic GR-EGFP intensity, at 20 µM, stronger effect = higher value
[3] = measured here: nuclear GR-EGFP intensity, at 20 µM, stronger effect = lower value

Row | SMILES | z-score (at 20 µM, stronger effect = lower value) | z-score [1] | z-score [2] | z-score [3] | z-score (at 50 µM, stronger effect = lower value) | z-score (measured here: cell count per field, at 50 µM) | z-score (measured here: cytoplasmic GR-EGFP intensity, at 50 µM, stronger effect = higher value) | z-score (measured here: nuclear GR-EGFP intensity, at 50 µM, stronger effect = lower value)
1 | CCc1ccc(/C=N/NC(=O)c2ccc(OC3CCCC3)cc2)s1 | – | – | – | – | -0.285 (inactive) | 0.0349 | -0.199 | -0.114
2 | O=[N+]([O-])c1ccc(NCCCN2CCOCC2)c(Cl)c1 | 0.346 (inactive) | -0.149 | 0.0336 | 0.676 | – | – | – | –
3 | Cc1ccc(/C=N/NC(=S)NC2CCCCC2)o1 | -0.738 (inactive) | -0.0991 | -0.777 | -0.608 | – | – | – | –
4 | O=C(NCCOCc1ccc(Cl)cc1)c1ncn[nH]1 | 0.731 (inactive) | -0.271 | -0.00295 | 0.605 | – | – | – | –
5 | CC(=O)N/C(=C\c1ccc(F)cc1)C(=O)NC(Cc1ccccc1)C(=O)O (configuration not stated) | -0.458 (inactive) | 0.748 | -0.217 | 0.179 | – | – | – | –
6 | CCn1c(SCc2cc(=O)n3ccsc3n2)nc2ccccc21 | -0.0624 (inactive) | -0.534 | -0.319 | 0.783 | – | – | – | –
7 | Cc1nn(C)c(Oc2ccccc2)c1[N+](=O)[O-] | -0.413 (inactive) | 0.292 | -0.104 | 0.119 | – | – | – | –
8 | O=C1c2ccccc2NC(c2ccccn2)N1NS(=O)(=O)c1ccccc1 (configuration not stated) | -1.12 (inactive) | 1.24 | -0.348 | -0.844 | – | – | – | –
9 | Cc1ccc2nc(Nc3ncc4c(n3)CC(C)(C)CC4=O)nc(C)c2c1 | 0.135 (inactive) | 0.445 | -0.285 | -0.00084 | – | – | – | –
10 | O=C(Nc1ccccc1)c1nnsc1S(=O)(=O)c1ccc(Cl)cc1 | -5.03 (active) | 0.905 | 0.759 | -1.85 | – | – | – | –
11 | Cc1ccc(O)c(CCc2ccccc2)n1 | 0.491 (inactive) | -0.946 | -0.202 | 0.586 | – | – | – | –
12 | O=[N+]([O-])c1cc(S(=O)(=O)CCCN2CCOCC2)ccc1F | -4.25 (active) | 0.317 | 1.15 | -2.3 | – | – | – | –
13 | O=c1[nH][nH]c(=O)c2cc(N3CCCC3)ccc12 | -0.37 (inactive) | 0.302 | -0.256 | 0.0156 | – | – | – | –
14 | COc1ccc(-n2cnc3cc(C(=O)NC4CCCC4)ccc32)cc1 | 0.728 (inactive) | -0.477 | -0.235 | 0.5 | – | – | – | –
15 | CC(C)Sc1nnc([C@H](Cc2ccccc2)NC(=O)OC(C)(C)C)o1 | -1.61 (inactive) | 1.71 | 0.279 | -0.731 | – | – | – | –
16 | C/C(=N\NC(=O)CSc1nc2ccccc2c(=O)n1-c1ccccc1C)c1cccs1 | 0.968 (inactive) | -0.667 | -0.231 | 0.554 | – | – | – | –
17 | C[C@H](NC(=O)OC(C)(C)C)c1nnc(SCC(N)=O)o1 | 0.077 (inactive) | -0.312 | -0.175 | 0.307 | – | – | – | –
18 | C[C@@H](NC(=O)OC(C)(C)C)c1nnc(S(=O)(=O)Cc2ccccc2)o1 | -5.36 (active) | 0.73 | 1.44 | -2.38 | – | – | – | –
